Peptide text beside a SMILES is read from it.
Assays:
Type in all cases: tissue-based
[1] = biological target: Delta-type opioid receptor (Mus musculus, UniProt P32300); experiment: Inhibitory potency against Opioid receptor delta 1 was determined in electrically induced smooth muscle contractions of mouse vas deferens (MVD)
Summary of the method: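 Vas deferens from male ICR mice (25–40 g), in Mg-free oxygenated Krebs at 37 °C under 0.5 g tension. Transmural stimulation at 0.1 Hz, 2.0-ms pulses, supramaximal voltage. […] IC50 from Hill fit of mean data from at least four tissues.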

Mu-type opioid receptor [2] = biological target: Mu-type opioid receptor (Rattus norvegicus, UniProt P33535); experiment: Inhibition of binding of radioligand [3H]CTOP to Opioid receptor mu 1 in rat brain
Sequence of Mu-type opioid receptor (Rattus norvegicus, UniProt P33535) (P33535 whole entry): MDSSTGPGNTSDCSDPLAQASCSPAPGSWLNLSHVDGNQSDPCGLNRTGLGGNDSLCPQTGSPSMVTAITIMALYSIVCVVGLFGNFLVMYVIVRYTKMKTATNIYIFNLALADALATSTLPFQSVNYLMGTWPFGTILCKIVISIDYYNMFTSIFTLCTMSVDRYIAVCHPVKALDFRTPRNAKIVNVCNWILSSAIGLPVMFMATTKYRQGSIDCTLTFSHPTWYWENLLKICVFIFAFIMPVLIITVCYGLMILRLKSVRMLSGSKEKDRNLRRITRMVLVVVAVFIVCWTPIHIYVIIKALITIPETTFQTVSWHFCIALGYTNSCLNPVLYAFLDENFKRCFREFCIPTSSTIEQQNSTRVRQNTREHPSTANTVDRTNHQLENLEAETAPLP
Summary of the method: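 Rat whole brain (less cerebellum) membranes, preincubated 30 min at 25 °C to strip endogenous peptides. Displacement of 0.5 nM [3H]CTOP in 50 mM Tris-HCl pH 7.4 containing BSA, bestatin, bacitracin, captopril and toluenesulfonyl fluoride; 10 concentrations over an 800-fold range; 3 h at 25 °C; filtration.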

Mu-type opioid receptor [3] = experiment: Inhibitory potency against Opioid receptor mu 1 was determined in electrically induced strips of guinea pig ileum (GPI)
Summary of the method: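 Ileum longitudinal muscle–myenteric plexus strips from male Hartley guinea pigs (250–500 g), in oxygenated Krebs at 37 °C under 1 g tension. Transmural stimulation at 0.1 Hz, 0.4-ms pulses, supramaximal voltage. IC50 from Hill fit of mean data from at least four tissues.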

[4] = biological target: Delta-type opioid receptor (Rattus norvegicus, UniProt P33533); experiment: Inhibition of binding of radioligand [3H][p-Cl-phe]-DPDPE to Opioid receptor delta 1 in rat brain
Sequence of Delta-type opioid receptor (Rattus norvegicus, UniProt P33533) (P33533 whole entry): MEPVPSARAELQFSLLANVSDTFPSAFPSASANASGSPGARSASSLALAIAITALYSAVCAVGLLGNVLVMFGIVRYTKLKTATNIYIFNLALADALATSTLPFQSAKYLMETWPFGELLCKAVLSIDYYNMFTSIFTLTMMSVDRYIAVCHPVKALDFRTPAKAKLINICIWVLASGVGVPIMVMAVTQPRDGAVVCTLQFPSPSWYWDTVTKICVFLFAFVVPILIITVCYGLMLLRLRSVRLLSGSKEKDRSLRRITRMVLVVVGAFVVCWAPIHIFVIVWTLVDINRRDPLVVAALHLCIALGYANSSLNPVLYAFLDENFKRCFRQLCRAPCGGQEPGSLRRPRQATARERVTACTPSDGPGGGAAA

Sequence of Delta-type opioid receptor (Mus musculus, UniProt P32300) (P32300 whole entry): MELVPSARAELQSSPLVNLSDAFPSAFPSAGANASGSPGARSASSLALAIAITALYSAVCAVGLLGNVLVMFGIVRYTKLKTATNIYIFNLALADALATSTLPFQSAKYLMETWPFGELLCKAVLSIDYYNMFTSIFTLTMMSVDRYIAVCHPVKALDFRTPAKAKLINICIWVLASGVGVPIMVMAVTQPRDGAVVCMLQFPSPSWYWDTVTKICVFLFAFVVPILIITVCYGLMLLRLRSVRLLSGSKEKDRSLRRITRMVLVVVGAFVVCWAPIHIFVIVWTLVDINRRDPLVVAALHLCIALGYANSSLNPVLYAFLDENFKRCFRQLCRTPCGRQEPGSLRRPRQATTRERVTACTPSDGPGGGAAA

Row | SMILES | IC50 [1] | IC50 (Mu-type opioid receptor [2]) | IC50 (Mu-type opioid receptor [3]) | IC50 [4]
1 | CC1(C)SSC(C)(C)[C@@H](NC(=O)[C@@H](N)Cc2ccc(O)cc2)C(=O)NCC(=O)N[C@@H](Cc2ccc(F)cc2)C(=O)N[C@@H]1C(=O)N[C@@H](Cc1ccccc1)C(=O)O | 0.016 nM | 1650 nM | 740 nM | 0.43 nM
2 | CC1(C)SSC(C)(C)[C@@H](NC(=O)[C@@H](N)Cc2ccc(O)cc2)C(=O)NCC(=O)N[C@@H](Cc2ccccc2)C(=O)N[C@@H]1C(=O)N[C@@H](Cc1ccccc1)C(=O)O | 1.89 nM | 11400 nM | 5800 nM | 4 nM
3 | CC1(C)SSC(C)(C)[C@@H](NC(=O)[C@@H](N)Cc2ccc(O)cc2)C(=O)NCC(=O)N[C@@H](Cc2ccc(Br)cc2)C(=O)N[C@@H]1C(=O)N[C@@H](Cc1ccccc1)C(=O)O | 0.18 nM | 4200 nM | 3400 nM | 0.2 nM
4 | CC1(C)SSC(C)(C)[C@@H](NC(=O)[C@@H](N)Cc2ccc(O)cc2)C(=O)NCC(=O)N[C@@H](Cc2ccc(Cl)cc2)C(=O)N[C@@H]1C(=O)N[C@@H](Cc1ccccc1)C(=O)O | 0.17 nM | 1700 nM | 420 nM | 0.4 nM
5 | CC1(C)SSC(C)(C)[C@@H](NC(=O)[C@@H](N)Cc2ccc(O)cc2)C(=O)NCC(=O)N[C@@H](Cc2ccc(I)cc2)C(=O)N[C@@H]1C(=O)N[C@@H](Cc1ccccc1)C(=O)O | 0.8 nM | 7300 nM | 8700 nM | 0.47 nM
6 | CC1(C)SSC[C@@H](C(=O)N[C@@H](Cc2ccccc2)C(=O)O)NC(=O)[C@H](Cc2ccccc2)NC(=O)CNC(=O)[C@@H]1NC(=O)[C@@H](N)Cc1ccc(O)cc1 (HELM PEPTIDE1{Y.[CC(C)(S[*:3])[C@@H](N[*:1])C(=O)[*:2]].G.F.C.F}$PEPTIDE1,PEPTIDE1,2:R3-5:R3$$$V2.0) | – | – | 83 nM | –
